Consider 8 compounds from ChEMBL document CHEMBL2203243, “Synthesis and biological evaluation of novel benzimidazole derivatives and their binding behavior with bovine serum albumin” (Eur J Med Chem, 2012).

Data set [1] relates to Staphylococcus aureus. Kind of data set: Antimicrobial activity against methicillin-resistant Staphylococcus aureus N315 by microbroth dilution method. The format is functional. A general note: Broth dilution looks for growth in wells or tubes with falling amounts of substance.
In data set [2] the test system is Pseudomonas aeruginosa. The data set can be described thus: Antimicrobial activity against Pseudomonas aeruginosa by microbroth dilution method. The format is functional. The method in brief: (§1)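 Two-fold serial broth microdilution in 96-well microtest plates, run against four Gram-positive strains, five Gram-negative strains and two fungi.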
The subject of another data set is Candida albicans. Kind of data set: Antimicrobial activity against Candida albicans by microbroth dilution method. The format is functional. The essentials:
as §1

Data set [3] deals with Candida. Kind of data set: Antimicrobial activity against Candida mycoderma by microbroth dilution method. The format is functional. The essentials: as §1
For data set [4], the system named is Staphylococcus aureus. Kind of data set: Antimicrobial activity against Staphylococcus aureus ATCC 25923 by microbroth dilution method. The data set is classed as functional. The essentials: as §1
The next data set concerns Micrococcus luteus. Kind of data set: Antimicrobial activity against Micrococcus luteus ATCC 4698 by microbroth dilution method. The data set is classed as functional. The essentials:
as §1

Another data set concerns Shigella dysenteriae. The data set can be described thus: Antimicrobial activity against Shigella dysenteriae by microbroth dilution method. The format is functional.
The subject of the next data set is Bacillus. The data set can be described thus: Antimicrobial activity against Bacillus proteus by microbroth dilution method. The format is functional. The method in brief: as §1
Data set [5] can be described thus: Lipophilicity, log P of the compound by UV-Vis spectrophotometric method based saturation shake flask assay. The following applies: octanol/water. The format is physicochemical. The method in brief:
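Log P measured by the traditional saturation shake-flask partition, with compound quantified by UV-vis spectrophotometry.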

The subject of the next data set is Bacillus subtilis. The data set can be described thus: Antimicrobial activity against Bacillus subtilis by microbroth dilution method. The data set is classed as functional. The essentials:
as §1

A short description of data set [6]: Antimicrobial activity against Eberthella typhosa by microbroth dilution method. The format is functional. The essentials: as §1
The test system of data set [7] is Escherichia coli. The data set can be described thus: Antimicrobial activity against Escherichia coli DH52 by microbroth dilution method. The format is functional. The essentials:
as §1

The target in another data set is Albumin (Bos taurus, UniProt P02769). The data set can be described thus: Binding affinity to BSA at pH 7.4 by UV-vis absorption spectroscopic method. The format is ADME. The following applies: cattle, isolated protein.
Chain of Albumin (P02769 whole entry): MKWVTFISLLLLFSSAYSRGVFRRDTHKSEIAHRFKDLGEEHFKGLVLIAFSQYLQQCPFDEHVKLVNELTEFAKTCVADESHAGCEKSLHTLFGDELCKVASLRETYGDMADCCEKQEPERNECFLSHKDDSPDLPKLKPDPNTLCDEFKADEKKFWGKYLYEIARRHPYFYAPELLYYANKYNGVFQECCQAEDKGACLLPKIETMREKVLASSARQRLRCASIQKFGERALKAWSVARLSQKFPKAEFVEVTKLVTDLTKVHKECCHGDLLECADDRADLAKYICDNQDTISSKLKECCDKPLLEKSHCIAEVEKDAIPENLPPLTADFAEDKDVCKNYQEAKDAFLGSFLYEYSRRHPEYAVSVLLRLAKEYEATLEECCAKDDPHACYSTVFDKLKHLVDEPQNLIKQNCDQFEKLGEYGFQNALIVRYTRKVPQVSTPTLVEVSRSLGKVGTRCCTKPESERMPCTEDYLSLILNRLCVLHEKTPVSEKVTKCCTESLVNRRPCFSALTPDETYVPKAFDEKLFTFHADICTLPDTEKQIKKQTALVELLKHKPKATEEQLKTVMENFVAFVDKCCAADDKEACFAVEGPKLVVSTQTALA
Data set [8] has as its system Escherichia coli. Kind of data set: Potency index, ratio of MIC of chloromycin to MIC of compound against Escherichia coli DH52 by microbroth dilution method. The data set is classed as functional.
The test system of data set [9] is Staphylococcus aureus. Kind of data set: Potency index, ratio of MIC of chloromycin to MIC of compound against methicillin-resistant Staphylococcus aureus N315 by microbroth dilution method. The data set is classed as functional.
Data set [10] concerns Pseudomonas aeruginosa. The data set can be described thus: Potency index, ratio of MIC of chloromycin to MIC of compound against Pseudomonas aeruginosa by microbroth dilution method. The format is functional.
Data set [11] has as its system Candida. Kind of data set: Potency index, ratio of MIC of fluconazole to MIC of compound against Candida mycoderma by microbroth dilution method. The format is functional.

Converted amounts (≈) assume the structure as drawn. Bounds are passed on as bounds.

Turning to `CCCn1c(CNNC(=O)c2sc(C(=O)NNCc3nc4ccccc4n3CCC)c(C)c2C)nc2ccccc21`, the MIC – broadly, the smallest concentration in the dilution series that meets the test's criterion for growth inhibition – against Staphylococcus aureus [1] was 32 µg/mL (≈ 55.9 µM); against Pseudomonas aeruginosa [2] it was 128 µg/mL (≈ 223 µM); in the data set on Candida albicans, 512 µg/mL (≈ 894 µM); in the data set with Candida [3] it was 256 µg/mL (≈ 447 µM); against Staphylococcus aureus [4], 512 µg/mL (≈ 894 µM); in the data set with Micrococcus luteus, 256 µg/mL (≈ 447 µM). In addition, the MIC (in the data set with Shigella dysenteriae; with Bacillus; against Bacillus subtilis; in [6]; with Escherichia coli [7]) was 256 µg/mL (≈ 447 µM) each time. Besides, in data set [5] (read-out: logP), the logP (in general, the decadic logarithm of the partition coefficient of the neutral form, usually between octanol and water) is 3.7.
On to `CCCCCCCCCCn1c(CNNC(=O)c2sc(C(=O)NNCc3nc4ccccc4n3CCCCCCCCCC)c(C)c2C)nc2ccccc21`, for which the minimal inhibitory concentration (MIC) against Staphylococcus aureus [1] amounted to 2 µg/mL (≈ 2.6 µM); against Pseudomonas aeruginosa [2], 4 µg/mL (≈ 5.2 µM); with Candida albicans, 4 µg/mL (≈ 5.2 µM); with Candida [3], 2 µg/mL (≈ 2.6 µM); with Staphylococcus aureus [4], 2 µg/mL (≈ 2.6 µM); against Micrococcus luteus it was 16 µg/mL (≈ 20.8 µM). Further, the MIC worked out at 8 µg/mL (≈ 10.4 µM) in the data set with Shigella dysenteriae; 8 µg/mL (≈ 10.4 µM) in the data set with Bacillus; 4 µg/mL (≈ 5.2 µM) in the data set with Bacillus subtilis; 4 µg/mL (≈ 5.2 µM) in [6]; 4 µg/mL (≈ 5.2 µM) in the data set with Escherichia coli [7]. For the same compound, the outcome at Albumin was Active. Further, the Ratio in the data set with Escherichia coli [8] came out at 8; in the data set on Staphylococcus aureus [9], 8; with Pseudomonas aeruginosa [10] it was 8; with Candida [11], 2. Also, the logP entry in data set [5] is reported as “ND(Insoluble)”.
In the case of `Cc1c(C(=O)NNCc2nc3ccccc3n2Cc2ccc(Cl)cc2)sc(C(=O)NNCc2nc3ccccc3n2Cc2ccc(Cl)cc2)c1C`, the MIC in the data set with Staphylococcus aureus [1] was 32 µg/mL (≈ 43.4 µM); with Pseudomonas aeruginosa [2], 32 µg/mL (≈ 43.4 µM); against Candida albicans, 16 µg/mL (≈ 21.7 µM); in the data set on Candida [3], 32 µg/mL (≈ 43.4 µM); in the data set on Staphylococcus aureus [4], 32 µg/mL (≈ 43.4 µM); against Micrococcus luteus it was 16 µg/mL (≈ 21.7 µM). Further, the minimal inhibitory concentration (MIC) against Shigella dysenteriae turned out to be 32 µg/mL (≈ 43.4 µM); in the data set with Bacillus it was 32 µg/mL (≈ 43.4 µM); in the data set on Bacillus subtilis it was 32 µg/mL (≈ 43.4 µM); in [6], 16 µg/mL (≈ 21.7 µM); against Escherichia coli [7] it was 8 µg/mL (≈ 10.8 µM). The logP in data set [5] (read-out: logP) came out at 6.19.
Regarding `CCCCCCCCCCCCCCCCCCn1c(CNNC(=O)c2sc(C(=O)NNCc3nc4ccccc4n3CCCCCCCCCCCCCCCCCC)c(C)c2C)nc2ccccc21`, the minimum inhibitory concentration (MIC) was 512 µg/mL (≈ 515 µM) with Staphylococcus aureus [1]; 512 µg/mL (≈ 515 µM) against Pseudomonas aeruginosa [2]; above 512 µg/mL with Candida albicans; 256 µg/mL (≈ 258 µM) in the data set with Candida [3]; 256 µg/mL (≈ 258 µM) in the data set with Staphylococcus aureus [4]; above 512 µg/mL against Micrococcus luteus. The MIC against Shigella dysenteriae is 512 µg/mL (≈ 515 µM); against Bacillus, above 512 µg/mL; in the data set on Bacillus subtilis, above 512 µg/mL; in data set [6], 64 µg/mL (≈ 64.4 µM); with Escherichia coli [7], 512 µg/mL (≈ 515 µM). Besides, the lipophilicity (logP) entry in data set [5] is listed as “ND(Insoluble)”.
As to `CCCCCCn1c(CNNC(=O)c2sc(C(=O)NNCc3nc4ccccc4n3CCCCCC)c(C)c2C)nc2ccccc21`, the MIC worked out at 4 µg/mL (≈ 6.09 µM) in the data set with Staphylococcus aureus [1]; 32 µg/mL (≈ 48.7 µM) with Pseudomonas aeruginosa [2]; 32 µg/mL (≈ 48.7 µM) in the data set on Candida albicans; 32 µg/mL (≈ 48.7 µM) in the data set with Candida [3]; 32 µg/mL (≈ 48.7 µM) against Staphylococcus aureus [4]; 64 µg/mL (≈ 97.4 µM) in the data set with Micrococcus luteus. The minimum inhibitory concentration (MIC) in the data set on Shigella dysenteriae was 64 µg/mL (≈ 97.4 µM); in the data set with Bacillus it was 64 µg/mL (≈ 97.4 µM); in the data set on Bacillus subtilis, 32 µg/mL (≈ 48.7 µM); in [6] it was 64 µg/mL (≈ 97.4 µM); with Escherichia coli [7], 8 µg/mL (≈ 12.2 µM). For the same compound, the logP in data set [5] (read-out: logP) worked out at 6.62.
On to `Cc1c(C(=O)NN)sc(C(=O)NN)c1C`, for which the MIC was above 512 µg/mL against Staphylococcus aureus [1]; above 512 µg/mL in the data set on Pseudomonas aeruginosa [2]; 512 µg/mL (≈ 2240 µM) with Candida albicans; 512 µg/mL (≈ 2240 µM) against Candida [3]; above 512 µg/mL with Staphylococcus aureus [4]; 512 µg/mL (≈ 2240 µM) in the data set on Micrococcus luteus. Also, the minimal inhibitory concentration (MIC) was 512 µg/mL (≈ 2240 µM) in the data set on Shigella dysenteriae; above 512 µg/mL with Bacillus; above 512 µg/mL in the data set with Bacillus subtilis; 512 µg/mL (≈ 2240 µM) in data set [6]; 512 µg/mL (≈ 2240 µM) in the data set on Escherichia coli [7]. This compound showed a logP in data set [5] of -1.41.
Turning to `Cc1c(C(=O)NNCc2nc3ccccc3n2Cc2ccc(F)cc2F)sc(C(=O)NNCc2nc3ccccc3n2Cc2ccc(F)cc2F)c1C`, the MIC against Staphylococcus aureus [1] was found to be 128 µg/mL (≈ 173 µM); against Pseudomonas aeruginosa [2] it was 128 µg/mL (≈ 173 µM); against Candida albicans, 64 µg/mL (≈ 86.4 µM); against Candida [3], 256 µg/mL (≈ 346 µM); against Staphylococcus aureus [4] it was 64 µg/mL (≈ 86.4 µM); in the data set on Micrococcus luteus, 256 µg/mL (≈ 346 µM). Besides, the MIC against Shigella dysenteriae was found to be 256 µg/mL (≈ 346 µM); in the data set with Bacillus, 128 µg/mL (≈ 173 µM); in the data set with Bacillus subtilis it was 256 µg/mL (≈ 346 µM); in data set [6], 128 µg/mL (≈ 173 µM); against Escherichia coli [7] it was 128 µg/mL (≈ 173 µM). In addition, the logP in data set [5] (read-out: logP) is 4.96.
In the case of `Cc1c(C(=O)NNCc2nc3ccccc3n2Cc2ccccc2Cl)sc(C(=O)NNCc2nc3ccccc3n2Cc2ccccc2Cl)c1C`, the MIC with Staphylococcus aureus [1] was 16 µg/mL (≈ 21.7 µM); against Pseudomonas aeruginosa [2], 64 µg/mL (≈ 86.8 µM); against Candida albicans, 32 µg/mL (≈ 43.4 µM); against Candida [3], 128 µg/mL (≈ 174 µM); against Staphylococcus aureus [4], 32 µg/mL (≈ 43.4 µM); in the data set on Micrococcus luteus, 16 µg/mL (≈ 21.7 µM). Besides, the MIC against Shigella dysenteriae was 32 µg/mL (≈ 43.4 µM); against Bacillus, 16 µg/mL (≈ 21.7 µM); against Bacillus subtilis it was 32 µg/mL (≈ 43.4 µM); in [6] it was 128 µg/mL (≈ 174 µM); in the data set with Escherichia coli [7], 32 µg/mL (≈ 43.4 µM). Moreover, in data set [5] (read-out: logP), the log partition coefficient (logP) worked out at 6.25.
